Measurements as given in the EternaBench riboswitch data.

Test system: MS2 coat protein
Experiment: apparent Kd, MS2 coat protein; higher = weaker binding; RNA-MaP array; tryptophan 2.4 mM where present
Procedure, shortened: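 Stalled E. coli RNA polymerase produced the designs on Illumina sequencing-chip clusters. SNAP-549-labelled MS2 coat protein was added from 0.7 or 1.5 nM, doubling to 3 µM, without and then with constant ligand, in 100 mM Tris-HCl pH 7.5, 80 mM KCl, 4 mM MgCl2, BSA, DTT, yeast tRNA and Tween-20. The apparent Kd is the median of filtered per-cluster fits of green signal normalised to red-channel RNA signal and control-cluster median Fmax.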

[1] = designed as: OFF switch for tryptophan, no ligand
[2] = ligand present: tryptophan, designed as: OFF switch for tryptophan
[3] = designed as: ON switch for tryptophan, no ligand
[4] = ligand present: tryptophan, designed as: ON switch for tryptophan

GCGACCCUGAGAUCCUACGUAACGUGAACACGAGGACCGGUACGGCCGCCACUCGAGAGAACAUGAGGAUCACCCAUGUCUGAGC
apparent Kd [1]: 32.9 nM
apparent Kd [2]: 88.5 nM

GUGUGGAGCUCGGCCGCCACUCAAACAUGAGGAUCACCCAUGUAAAACAUGAGGAUCACCCAUGUGAGGACCGGGAGAAACACGA
apparent Kd [1]: 338 nM
apparent Kd [2]: 404 nM

GCAUCCUAGUCGGCCGCCACUGCAAUUGUAAUACUGCUACAUGAACAUGAGGAUCACCCAUGUAGCAGGACCGGGACUAGGAUGC
apparent Kd [3]: 164 nM
apparent Kd [4]: 27 nM

GCAUCCUAGUCGGCCGCCACUGGUAUCAACACCUUCACCCGUGUGCACAUGAGGAUCACCCAUGUUAGGACCGGGACUAGGAUGC
apparent Kd [3]: 8.4 nM
apparent Kd [4]: 8.5 nM

AUAUAUACAUGAGGAUCACCCAUGUUAUUACGAGGACCGGUACGGCCGCCACUCGAUAGAGUAGAAGUAAAUUGUAAUUCAUGUU
apparent Kd [1]: 12.4 nM
apparent Kd [2]: 12.6 nM

AAUGUCGGAUCGGCCGCCACUGGUUGGCCCUGUGUACAUGAGGAUCACCCAUGUCCAUCCCAAACCAGGACCGGGAUCUUUAUGU
apparent Kd [3]: 36.1 nM
apparent Kd [4]: 13 nM

GGAAAAGAAAGAAAAGAAAUCCCUCCCUCCCGAGGACCGGUACGGCCGCCACUCGCCCUCCCUCCCACAUGAGGAUCACCCAUGU
apparent Kd [1]: 23.5 nM
apparent Kd [2]: 23.4 nM

ACAUGAGGAUCACCCAUGUUUGAUGUUCCUCGAGGACCGGUACGGCCGCCACUCGAACGAGUGGCGCGCGAGCGCGCGCUCGCGC
apparent Kd [3]: 12.2 nM
apparent Kd [4]: 12.7 nM

GUCCAAAGGUCGGCCGCCACUGUAGGAUGUGUUCUUUCACAUGAGGAUCACCCAUGUUGUUAUUAUAGGACCGGGAUUGUAGGAC
apparent Kd [1]: 20.5 nM
apparent Kd [2]: 18.5 nM

UCGCCCGGGUCGGCCGCCACUGCGGUGAUGUGACAUGAGGAUCACCCAUGUUGUCAUGUGGCACAUAGGACCGGGACCCGGGCGA
apparent Kd [1]: 30.5 nM
apparent Kd [2]: 29.9 nM

GGAUUCAACUCGGCCGCCACUGGUGAUCCUAAUGUACAUGAGGAUCACCCAUGUACAUGAGAAUAUAGGACCGGGAGAUAAGUUA
apparent Kd [3]: 29 nM
apparent Kd [4]: 24.2 nM

ACAUGAGGAUCACCCAUGUGUGUAAGUCCUCGAGGACCGGUACGGCCGCCACUCGAACGAGUGUAACAUACUUGUUACAAGUAUG
apparent Kd [3]: 24 nM
apparent Kd [4]: 24.4 nM

UCGGGCAGAGCGGCCGCCACUGUAUGGCGUGCGGAUGACGGAACAUGAGGAUCACCCAUGUUGUUUAGGACCGGGCUUGCCGCGA
apparent Kd [1]: 11.2 nM
apparent Kd [2]: 13.2 nM

UGUCAUGGAAACAUGACAGGUUCUACCGGUCGAGGACCGGUACGGCCGCCACUCGAUUGGUGGCACAUGAGGAUCACCCAUGUUA
apparent Kd [3]: 25.2 nM
apparent Kd [4]: 25.2 nM

AGUUCCAGGUCGGCCGCCACUGGCAUGGCCGGUCCUCGGACUUACAUGAGGAUCACCCAUGUGAACAGGACCGGGACCGCAUGGG
apparent Kd [1]: 38.3 nM
apparent Kd [2]: 48.2 nM

AAUGGCCGUACCGGAAGGGUGAUCCUCAAACGAGGACCGGUACGGCCGCCACUCGAUAACAUGAGGAUCACCCAUGUAAUACAUA
apparent Kd [1]: 366 nM
apparent Kd [2]: 318 nM

UACUUGCUGACGGCCGCCACUAGAACAUGAGGAUCACCCAUGUAGGUCCUAGAUUCCUCAUGAACUAGGACCGGGUCAGCAAGAU
apparent Kd [1]: 52.6 nM
apparent Kd [2]: 12.4 nM

ACAUUGCGCUCGGCCGCCACUGGCUAUAGAUUUAUAGCAUUAAUGAACAUGAGGAUCACCCAUGUCAGGACCGGGAGCGAACCAU
apparent Kd [3]: 12.7 nM
apparent Kd [4]: 14.5 nM

UAAUCAGUGCCGGUUCUCGGAUCCUCAUGUCGAGGACCGGUACGGCCGCCACUCGAAACAUGAGGAUCACCCAUGUAAUAAUAAU
apparent Kd [1]: 89.6 nM
apparent Kd [2]: 65.8 nM

GUUAUAUACUCGGCCGCCACUGAGAGAGUCAUGUAAACAUGAGGAUCACCCAUGUAAUAUAUAUACAGGACCGGGAGUAUGGUAA
apparent Kd [1]: 14.3 nM
apparent Kd [2]: 13.5 nM

GGAUAGGACACGGCCGCCACUGCGGCUAGAUACUAGCACAUUUCCUCACAUGAGGAUCACCCAUGUAGGACCGGGUGUCCUAUCG
apparent Kd [1]: 95.7 nM
apparent Kd [2]: 132 nM

CUACAUUUGUAGAAACCGGUCAACAUUAUUCGAGGACCGGUACGGCCGCCACUCGUAUAUUUUUAUACAUGAGGAUCACCCAUGU
apparent Kd [3]: 12 nM
apparent Kd [4]: 11.4 nM

UUCUUUAAGUCGGCCGCCACUGAAACAUGAGGAUCACCCAUGUAUAUUUGUGUAAAGGUGGAUUACAGGACCGGGACUAUAGUAA
apparent Kd [1]: 12 nM
apparent Kd [2]: 12 nM

UAUAUAUAUCACUAACUGUUGUGGACGUCUCGAGGACCGGUACGGCCGCCACUCGGGCGGCCUCACAUGAGGAUCACCCAUGUCC
apparent Kd [1]: 125 nM
apparent Kd [2]: 110 nM

AGCACUGUGGCGGCCGCCACUACAUAUAGGGUGGUCAGGCCCAUAAUACAUGAGGAUCACCCAUGUAGGACCGGGCCUCAGUGCA
apparent Kd [1]: 15 nM
apparent Kd [2]: 14.8 nM

AUCAUAAUAGACUCGUUUGAUUAUAUGGAACGAGGACCGGUACGGCCGCCACUCGUGAUUUACAUGAGGAUCACCCAUGUUAGCA
apparent Kd [1]: 15.7 nM
apparent Kd [2]: 13.9 nM

CUUGACAUGAGGAUCACCCAUGUUGGUAAACGAGGACCGGUACGGCCGCCACUCGGUUACGUGUAGUACCGGUAAGAUCCAGGGU
apparent Kd [3]: 29.3 nM
apparent Kd [4]: 27.1 nM

UCGUAUGCGGCGGCCGCCACUCGCGGAUAACGAGAGCUUAACAUGAGGAUCACCCAUGUGUCAUGGAGGACCGGGCCCAUUCACA
apparent Kd [3]: 29.2 nM
apparent Kd [4]: 31.4 nM

GGAUAGGACACGGCCGCCACUGCCUAGGAUACUAGAAACAUUUCCUCACAUGAGGAUCACCCAUGUAGGACCGGGUGUCCUAUCG
apparent Kd [1]: 134 nM
apparent Kd [2]: 267 nM

AGUAAUAAUAUAAAUAAUAUUAGGUCAUGGCGAGGACCGGUACGGCCGCCACUCGGUUACAUGAGGAUCACCCAUGUCCCGCUUA
apparent Kd [1]: 30.5 nM
apparent Kd [2]: 34.6 nM

GACGAUAUGAUACGUCAGCAAUCCUCGAAACGAGGACCGGUACGGCCGCCACUCGAGUGAUACACAUGAGGAUCACCCAUGUACC
apparent Kd [1]: 39.3 nM
apparent Kd [2]: 53.2 nM

AGCACGGUGAUGGUAGCCGGACGCUAGGUACGAGGACCGGUACGGCCGCCACUCGAAGUCCUACGACAUGAGGAUCACCCAUGUA
apparent Kd [3]: 53.5 nM
apparent Kd [4]: 40.5 nM

ACAUGAGGAUCACCCAUGUGCAUCACCCGACGAGGACCGGUACGGCCGCCACUCGGGUAUAUAUUUGCAUCGGGUGAUUUUACGU
apparent Kd [3]: 19.6 nM
apparent Kd [4]: 14.9 nM

AAUGAGUGGUGGUCAAGUGAUCCUCAUGAACGAGGACCGGUACGGCCGCCACUCGAUAACAUGAGGAUCACCCAUGUAAUAAUAA
apparent Kd [1]: 16.5 nM
apparent Kd [2]: 14.8 nM
